Experimental data: ChEMBL document CHEMBL1157363, “Inhibition of isolated Mycobacterium tuberculosis fatty acid synthase I by pyrazinamide analogs” (Antimicrob Agents Chemother, 2007)
The source made the active and inactive calls. No cut-off for these calls is given here.

Tests used:
[1] = system: Mycobacterium tuberculosis; assay: Inhibition of Mycobacterium tuberculosis fatty acid synthase 1 expressed in Mycobacterium smegmatis mc2 2700 assessed as [2-14C]]malonyl-CoA incorporation into fatty acid at 3000 uM
[2] = system: Mycobacterium tuberculosis; assay: Inhibition of Mycobacterium tuberculosis fatty acid synthase 1 expressed in Mycobacterium smegmatis mc2 2700 assessed as [2-14C]]malonyl-CoA incorporation into fatty acid at 6000 uM
[3] = Inhibition of Mycobacterium tuberculosis fatty acid synthase 1 expressed in Mycobacterium smegmatis mc2 2700 assessed as NADPH oxidation at 100 uM of NADPH by spectrophotometry
Outline: (§1)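 Purified Mtb FASI (from M. smegmatis Δfas1 attB::Mtb fas1, ammonium sulfate, DE52, gel filtration), 1–3 μg in 1 ml: 50 μM acetyl-CoA, 40 μM malonyl-CoA, 100 μM NADPH, 5 mM DTT, 400 mM potassium phosphate pH 7.4; inhibitor in DMSO (≤0.05 ml/ml). Linear A340 decrease over 10 min at 37°C; IC50 from Dixon plot x-intercept at 100 μM NADPH.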

[4] = system: Mycobacterium tuberculosis; assay: Inhibition of Mycobacterium tuberculosis fatty acid synthase 1 expressed in Mycobacterium smegmatis mc2 2700 assessed as NADPH oxidation by spectrophotometry; outline: as §1
[5] = system: Mycobacterium tuberculosis; assay: Inhibition of Mycobacterium tuberculosis fatty acid synthase 1 expressed in Mycobacterium smegmatis mc2 2700 assessed as NADPH oxidation upto 100 mM by spectrophotometry
Outline: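 NADPH oxidation by purified Mtb FASI (1–3 μg/ml), 50 μM acetyl-CoA, 40 μM malonyl-CoA, 100 μM NADPH, 5 mM DTT, 400 mM potassium phosphate pH 7.4, 37°C, A340 decrease over 10 min; inhibitor added from DMSO at up to 100 mM, percent inhibition read.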

[6] = Inhibition of Mycobacterium tuberculosis fatty acid synthase 1 expressed in Mycobacterium smegmatis mc2 2700 assessed as NADPH oxidation using variable concentration of NADPH by spectrophotometry

SMILES	inhibition [1] [%]	inhibition [2] [%]	IC50 [3] [µM]	also measured
CCCOC(=O)c1cnccn1	6	37	1720	–
CCCNC(=O)c1cnc(Cl)cn1	6	37	8.1	–
CC(C)(C)OC(=O)c1cnc(F)cn1	–	–	4.3	–
C/C=C/C/C=C/CCC(=O)[C@H]1O[C@H]1C(N)=O	–	62	–	Activity [1]: inactive
O=C(O)c1cnccn1	6	37	–	Activity [4]: Dose-dependent effect
CCCOC(=O)c1cnc(Cl)cn1	–	66	5.9	–
CC(C)(C)NC(=O)c1cnc(Cl)cn1	–	–	8.7	–
NC(=O)c1ccccc1	–	–	–	inhibition [5]: 15%
NC(=O)c1cnc(Cl)cn1	39	–	15.1	Activity [4]: Dose-dependent effect; IC50 [6]: 151 µM; Ki [6]: 55 µM
CCCOC(=O)c1cnc(F)cn1	–	66	1.5	–
NC(=O)c1cnccn1 [PYRAZINAMIDE]	6	37	8930	Activity [4]: Dose-dependent effect; IC50 [6]: 8930 µM; Ki [6]: 2570 µM
CC[C@@H](CO)NCCN[C@@H](CC)CO	–	–	–	Activity [2]: inactive
CC(C)(C)OC(=O)c1cnccn1	–	–	1360	–
CC(C)(C)OC(=O)c1cnc(Cl)cn1	–	–	15.1	–
